This assay is described as follows: Displacement of [3H]BTX-B from voltage gated sodium channel in rat cerebral cortex synaptoneurosomes. In kind it is tissue-based. An outline of the steps:
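Rat cerebral cortex synaptoneurosomes (~1 mg protein), stored frozen at –70 °C, thawed and resuspended in HEPES incubation buffer. […] Filtration assay; nonspecific binding defined with 300 μM veratridine. Triplicates, DPH control run alongside. IC50 by Probit analysis, using only points with 10–90% inhibition.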
(In general: In a radioligand displacement assay an active substance lowers the binding of a labelled ligand.)

Bounds are passed on as bounds.

Broadly, the IC50 is the point on the concentration scale where inhibition reaches its midpoint. In turn, `CCC1(c2ccccc2)NC(=O)NC1=O` (stereo not given) gave an IC50 of over 200 µM. The molecule `CCOC(=O)C(O)(CC)c1ccccc1` (stereo not given) displayed an IC50 of over 200 µM. The figure for `CCC1(c2ccccc2)NC(=O)N(S(C)(=O)=O)C1=O` (stereo not given) is over 500 µM. Regarding `CCCCCCCC(N)(C(=O)O)c1ccccc1` (stereo not given), the IC50 was 300 µM. The molecule `CCCCCC(O)(C(N)=O)c1ccccc1` (stereo not given) came in with an IC50 of 178 µM. As for `CCCCCCCCCC(N)(C(=O)O)c1ccccc1` (stereo not given), the figure is 274 µM; as for `CCC(OCCCc1ccccc1)(C(=O)NCCCc1ccccc1)c1ccccc1` (stereo not given), 4.3 µM; as for `CCCCCCCCCC(O)(C(N)=O)c1ccccc1` (stereo not given), 6.5 µM. On to `O=C1NC(c2ccccc2)(c2ccccc2)C(=O)N1CN1CCN(C(c2ccccc2)c2ccccc2)CC1`, for which the IC50 amounted to 4.5 µM. Turning to `CCCC1(c2ccccc2)OC(=O)NC1=O` (stereo not given), the IC50 worked out at 448 µM. This IC50 is about 100-fold higher than that of the molecule before. In the case of `CCCCCC1(c2ccccc2)NC(=O)N(S(C)(=O)=O)C1=O` (stereo not given), the IC50 was 112 µM. As for `CCCCCCCCCC(O)(C(=O)O)c1ccccc1` (stereo not given), the figure is 84 µM. The figure for `CCC1(c2ccccc2)NC(=O)N(S(=O)(=O)c2ccc(C)cc2)C1=O` (stereo not given) is 51 µM; for `CCCCCCCC(O)(C(=O)O)c1ccccc1` (stereo not given) it is over 500 µM; for `CCC(O)(C(N)=O)c1ccccc1` (stereo not given) it is over 500 µM. `CCC1(c2ccccc2)NC(=O)N(CCN2CCN(C(c3ccccc3)c3ccccc3)CC2)C1=O` (stereo not given): the 50% inhibitory concentration (IC50) amounted to 1.1 µM. That is a single-digit micromolar value. The molecule `O=C1NC(c2ccccc2)(c2ccccc2)C(=O)N1CCN1CCN(C(c2ccccc2)c2ccccc2)CC1` came in with an IC50 of 0.22 µM.

Consider `CC(O)(C(=O)N1CCN(C(c2ccccc2)c2ccccc2)CC1)c1ccccc1` (stereo not given), for which the IC50 worked out at 6.3 µM. `CCC(O)(C(=O)O)c1ccccc1` (stereo not given) showed an IC50 of over 500 µM. As for `CCCCCCCC(O)(C(=O)OCC)c1ccccc1` (stereo not given), the figure is 36 µM.

In turn, `CCCCCC(O)(C(=O)NCCc1ccccc1)c1ccccc1` (stereo not given) had an IC50 of 5 µM. As for `CCCCCC(O)(C(=O)NCCCc1ccccc1)c1ccccc1` (stereo not given), the figure is 2.5 µM; as for `CCCCCCCC1(c2ccccc2)NC(=O)N(CN2CCN(C(c3ccccc3)c3ccccc3)CC2)C1=O` (stereo not given), 2.2 µM.

Turning to `CCC(N)(C(=O)O)c1ccccc1` (stereo not given), the IC50 is over 500 µM. In turn, `CCCCCC(N)(C(=O)O)c1ccccc1` (stereo not given) showed an IC50 of over 500 µM. As for `CCCC(O)(C(=O)O)c1ccccc1` (stereo not given), the figure is over 500 µM; as for `CCCCCC(O)(C(=O)O)c1ccccc1` (stereo not given), over 500 µM; as for `CCCCCCCC(O)(C(N)=O)c1ccccc1` (stereo not given), 9 µM. In turn, `CCCCCC1(c2ccccc2)NC(=O)NC1=O` (stereo not given) displayed an IC50 of 39 µM. With `CCCC1(c2ccccc2)NC(=O)NC1=O` (stereo not given), the IC50 stood at 162 µM. The figure for `CCCCCC1(c2ccccc2)NC(=O)N(Cc2ccccc2)C1=O` (stereo not given) is 6.9 µM; for `CCC(O)(C(=O)NCCC(c1ccccc1)c1ccccc1)c1ccccc1` (stereo not given) it is 35 µM; for `CCCCCC1(c2ccccc2)NC(=O)N(CN2CCN(C(c3ccccc3)c3ccccc3)CC2)C1=O` (stereo not given) it is 1.3 µM. For `CCCCCCCCCC1(c2ccccc2)NC(=O)N(Cc2ccccc2)C1=O` (stereo not given), the IC50 was found to be 5.1 µM. As for `CCCCCC1(c2ccccc2)OC(=O)NC1=O` (stereo not given), the figure is 112 µM. In turn, `CCC1(c2ccccc2)NC(=O)N(CN2CCN(C(c3ccccc3)c3ccccc3)CC2)C1=O` (stereo not given) displayed an IC50 of 3.3 µM. In the case of `CCCCCCCC1(c2ccccc2)OC(=O)NC1=O` (stereo not given), the IC50 was found to be 30 µM. This IC50 lies about 9.1-fold higher than the previous one.

In turn, `CCCCCCCC1(c2ccccc2)NC(=O)N(S(C)(=O)=O)C1=O` (stereo not given) yielded an IC50 of 13 µM. As for `CCC(O)(C(=O)NCCc1ccccc1)c1ccccc1` (stereo not given), the figure is 30 µM; as for `CCC(O)(C(=O)NCCCc1ccccc1)c1ccccc1` (stereo not given), 8.2 µM; as for `CCCCCCCCCC1(c2ccccc2)NC(=O)N(S(C)(=O)=O)C1=O` (stereo not given), 11 µM. As for `CCCCCCCCCC1(c2ccccc2)OC(=O)NC1=O` (stereo not given), the figure is 11 µM. The molecule `CCCCC1(c2ccccc2)NC(=O)NC1=O` (stereo not given) returned an IC50 of 103 µM.

The molecule `CCCCCCCCCC1(c2ccccc2)NC(=O)NC1=O` (stereo not given) showed an IC50 of 5 µM. This IC50 lies about 21-fold lower than the previous one. Molecule `CCCC1(c2ccccc2)NC(=O)N(S(C)(=O)=O)C1=O` (stereo not given) gave an IC50 of 500 µM. Against the preceding molecule, the IC50 is about 100-fold higher. As for `CCCCCCCC1(c2ccccc2)NC(=O)NC1=O` (stereo not given), the figure is 5 µM; as for `CCCCCC(O)(C(=O)N1CCN(C(c2ccccc2)c2ccccc2)CC1)c1ccccc1` (stereo not given), 4.8 µM; as for `CCCC(O)(C(N)=O)c1ccccc1` (stereo not given), 500 µM. Molecule `CCCCCC(O)(C(=O)NCCC(c1ccccc1)c1ccccc1)c1ccccc1` (stereo not given) came in with an IC50 of 5.3 µM. As for `CC(O)(C(N)=O)c1ccccc1` (stereo not given) [ATROLACTAMIDE], the figure is over 500 µM.

The record behind these values is ChEMBL document CHEMBL1149278, “Synthesis and structure-activity relationship studies for hydantoins and analogues as voltage-gated sodium channel ligands” (J Med Chem, 2004).
